Numbering of substitutions follows the chain as printed. pEC50, pIC50: −log10 of the molar value. The source made the active and inactive calls. The calls are words filed in the database; no cut-off is given here.
Key:
[1] = Metabolic stability in human liver microsomes assessed as parent compound remaining at 0.5 uM after 60 mins in presence of NADPH by LC/MS/MS analysis; type: ADME, Microsome; details: liver microsomes, read-out: Stability
How it was run: (§1)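 Compound at 0.5 μM incubated with liver microsomes at 37°C for 1 h; result given as percent remaining. Final DMSO 0.2%.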

[2] = target: T1, Peroxisome proliferator-activated receptor alpha (Rattus norvegicus, UniProt P37230); assay: Transactivation of rat GAL4-fused PPARalpha expressed in human HepG2 cells after 24 hrs by dual renilla-luciferase reporter gene assay; type: cell-based
T1 sequence (P37230 whole entry): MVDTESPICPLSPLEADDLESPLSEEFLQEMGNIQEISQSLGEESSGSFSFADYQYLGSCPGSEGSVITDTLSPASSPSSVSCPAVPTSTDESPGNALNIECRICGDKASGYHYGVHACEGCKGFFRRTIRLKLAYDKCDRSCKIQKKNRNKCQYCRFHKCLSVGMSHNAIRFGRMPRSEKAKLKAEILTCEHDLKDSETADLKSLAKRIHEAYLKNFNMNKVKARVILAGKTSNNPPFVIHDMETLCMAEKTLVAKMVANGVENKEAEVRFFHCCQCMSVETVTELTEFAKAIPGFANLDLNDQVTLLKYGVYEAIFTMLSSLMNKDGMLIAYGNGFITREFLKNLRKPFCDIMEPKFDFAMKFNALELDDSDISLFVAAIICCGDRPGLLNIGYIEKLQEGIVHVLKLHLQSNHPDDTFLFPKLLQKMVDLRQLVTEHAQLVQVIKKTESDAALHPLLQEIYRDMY
How it was run: (§2)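 HepG2 cells carried GAL4-fused human PPARγ or PPARδ, or mouse or rat PPARα, plus the 4xUAS-tk-luc reporter. Cells treated across a concentration range for 24 h. Luciferase normalized to Renilla activity and expressed as fold induction over vehicle, set as 1.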

[3] = target: T2, Peroxisome proliferator-activated receptor alpha (Homo sapiens, UniProt Q07869); assay: Transactivation of human GAL4-fused PPARalpha LBD expressed in human HepG2 cells after 24 hrs by renilla luciferase reporter gene assay; type: cell-based
T2 sequence (Q07869 whole entry): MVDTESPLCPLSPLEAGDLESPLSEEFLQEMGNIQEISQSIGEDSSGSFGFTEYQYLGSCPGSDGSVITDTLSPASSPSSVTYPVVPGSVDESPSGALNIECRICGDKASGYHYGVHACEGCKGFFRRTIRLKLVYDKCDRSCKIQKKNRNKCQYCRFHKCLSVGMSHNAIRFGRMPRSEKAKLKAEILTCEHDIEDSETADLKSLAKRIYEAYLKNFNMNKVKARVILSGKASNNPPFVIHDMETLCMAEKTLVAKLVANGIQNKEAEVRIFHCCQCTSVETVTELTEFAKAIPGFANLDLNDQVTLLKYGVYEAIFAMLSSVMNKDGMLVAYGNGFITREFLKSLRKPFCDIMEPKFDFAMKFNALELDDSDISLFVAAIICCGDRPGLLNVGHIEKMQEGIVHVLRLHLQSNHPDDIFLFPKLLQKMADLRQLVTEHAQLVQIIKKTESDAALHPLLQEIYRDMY

[4] = target: T3, Peroxisome proliferator-activated receptor alpha (Mus musculus, UniProt P23204); assay: Transactivation of mouse GAL4-fused PPARalpha expressed in human HepG2 cells after 24 hrs by dual renilla-luciferase reporter gene assay; type: cell-based; how it was run: as §2
T3 sequence (P23204 whole entry): T1 sequence (P37230 whole entry) with L41I, S50G, A85V, V86I, T88A, N96S, A135V, A207G, N265D

[5] = Solubility of the compound in pH 7.4 PBS at 100 uM incubated for 10 mins under shaking condition by HPLC analysis; type: physicochemical
How it was run: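 Aqueous solubility determined in PBS, pH 7.4; reported in μM.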

[6] = Protein binding in rat plasma at 20 uM after 5 hrs by LC/MS/MS analysis; type: ADME, cell-free; details: read-out: PPB
How it was run: (§3)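 Compound at 20 μM incubated with plasma at 37°C for 5 h; percent bound to protein determined. Final DMSO 0.2%.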

[7] = target: Peroxisome proliferator-activated receptor alpha (Homo sapiens) (UniProt Q07869); assay: Displacement of fluormone pan-PPAR green from GST-tagged human PPARalpha ligand binding domain after 3 hrs by TR-FRET assay
[8] = Effect on cyclophilinA expression in human FLC4 cells after 48 hrs by SYBR green dye-based RT-PCR analysis; type: ADME, cell-based
[9] = Metabolic stability in rat liver microsomes assessed as parent compound remaining at 0.5 uM after 60 mins in presence of NADPH by LC/MS/MS analysis; type: ADME, Microsome; details: liver microsomes, read-out: Stability; how it was run: as §1
[10] = Protein binding in human plasma at 20 uM after 5 hrs by LC/MS/MS analysis; type: ADME, cell-free; details: read-out: PPB (converted); how it was run: as §3
[11] = Apparent permeability from apical to basolateral side in human Caco2 cells at 25 uM measured up to 2 hrs by LC/MS/MS analysis; type: ADME, cell-based; details: Caco-2
How it was run: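 Caco-2 monolayers; permeability measured apical-to-basolateral (A–B) at 25 μM compound, reported as ×10⁻⁶ cm/s.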

[12] = tested on: Rattus norvegicus; assay: […] activity in fructose-challenged Sprague-Dawley rat assessed as increase in liver CPT1A mRNA expression at 30 mg/kg, po administered once daily via gavage for 2 weeks measured after 5 hrs fasting by SYBR green dye-based RT-PCR analysis; type: functional, organism-based
How it was run: (§4)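 Male rats were given 25% fructose in drinking water for 3 weeks. They then received 30 mg/kg/day orally in 0.5% methylcellulose (vehicle control) for 2 more weeks while fructose continued. Liver mRNA was measured by real-time RT-PCR, normalized to β2-microglobulin and set as 1 in the vehicle group. Values are means ± S.D.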

[13] = tested on: Rattus norvegicus; assay: […] activity in fructose-challenged Sprague-Dawley rat assessed as increase in liver ACADM mRNA expression at 30 mg/kg, po administered once daily via gavage for 2 weeks measured after 5 hrs fasting by SYBR green dye-based RT-PCR analysis; type: functional, organism-based; how it was run: as §4
[14] = tested on: Rattus norvegicus; assay: […] activity in fructose-challenged Sprague-Dawley rat assessed as increase in liver ACOX1 mRNA expression at 30 mg/kg, po administered once daily via gavage for 2 weeks measured after 5 hrs fasting by SYBR green dye-based RT-PCR analysis; type: functional, organism-based; how it was run: as §4
[15] = tested on: Rattus norvegicus; assay: […] activity in fructose-challenged Sprague-Dawley rat assessed as reduction in serum triglyceride level at 30 mg/kg, po administered once daily via gavage for 2 weeks measured after 5 hrs fasting; type: functional, organism-based
How it was run: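 Male rats had 25% fructose in drinking water for 3 weeks, then oral dosing at 30 mg/kg/day for 2 weeks with fructose continued. The vehicle group got 0.5% methylcellulose. Serum triglyceride was measured after the 2-week treatment.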

[16] = tested on: Rattus norvegicus; assay: […] activity in fructose-challenged Sprague-Dawley rat assessed as increase in liver SLC25A20 mRNA expression at 30 mg/kg, po administered once daily via gavage for 2 weeks measured after 5 hrs fasting by SYBR green dye-based RT-PCR analysis; type: functional, organism-based; how it was run: as §4

remaining at 1 h, 0.5 µM [1]	pEC50 [2]	pEC50 [3]	pEC50 [4]	solubility at 10 min, 100 µM [5]	fraction unbound at 5 h, 20 µM [6]	pIC50 [7]	remaining at 1 h, 0.5 µM [9]	fraction unbound at 5 h, 20 µM [10]	Papp A→B at 2 h, 25 µM [11]	SMILES	Activity [8]	Activity [12]	Activity [13]	Activity [14]	Activity [15]	Activity [16]
91%	4.80	6.18	4.95	> 95 µM	0.01	5.35	87%	0.003	51.8 ×10⁻⁶ cm/s	Cc1cc(C(=O)O)c2c(C(C)C)nn(-c3ccc(Cl)cc3)c2n1	Non-Toxic	–	–	–	–	–
–	–	–	–	–	–	–	–	–	–	CC(C)OC(=O)C(C)(C)Oc1ccc(C(=O)c2ccc(Cl)cc2)cc1	–	Active	Active	Active	Active	Active
